Source: ChEMBL document CHEMBL1156162, “Investigating the anti-proliferative activity of styrylazanaphthalenes and azanaphthalenediones” (Bioorg Med Chem, 2010)
pIC50: −log10 of the molar value.

Columns and labels:
SK-N-MC = test: Cytotoxicity against human SK-N-MC cells after 72 hrs by MTT assay; format: functional, cell-based
In short: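 SK-N-MC cells in MEM with 10% FBS, pyruvate, non-essential amino acids, glutamine, antibiotics and fungizone. Seeded 24 h before treatment, then 72 h with varying concentrations. MTT (5 mg/mL stock) added for 2 h at 37 °C, followed by lysis and OD at 570 nm. IC50 derived; triplicate wells, experiments repeated 3–7 times.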

HCT-116 [1] = test: Cytotoxicity against human HCT116 cells after 24 to 96 hrs by MTS assay; format: functional, cell-based
In short: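 HCT116 cells grown as monolayers in DMEM with 12% FBS and antibiotics at 37 °C, 5% CO2. Seeded at 3.5×10³, 7×10³ or 9×10³ cells/well, cultured 18 h, then exposed to 0.58 or 46 µmol/L final for 24, 48 or 96 h at 37 °C. Medium replaced with phenol red-free DMEM, MTS added for 1 h, absorbance read at 490 nm.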

[2] = Lipophilicity, log K by RT-HPLC method; format: physicochemical
In short: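 RP-HPLC on a C18 column (5 µm, 4.6 × 250 mm) with photodiode array detection, column at 30 °C and samples at 10 °C. Lipophilicity expressed as capacity factor k and calculated log k.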

HCT-116 [3] = test: Cytotoxicity against human HCT116 cells assessed as decrease in survival fraction of cells at 0.58 uM after 24 hrs by colonogenic assay; format: functional
In short: (§1)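 HCT116 cells (8.5×10⁴ or 2.1×10⁵) were seeded in 35-mm dishes and held 18 h, then exposed to 0.58 or 46 µM in medium for 24 h or 96 h. Cells were trypsinised and re-seeded drug-free, then grown 9 days at 37 °C. Colonies were fixed in ethanol, stained with crystal violet, and those of ≥50 cells counted. Survival fraction was taken relative to untreated cells; means of 3 or 2 experiments.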

HCT-116 [4] = test: Cytotoxicity against human HCT116 cells assessed as decrease in survival fraction of cells at 46 uM after 24 hrs by colonogenic assay; format: functional; in short: as §1
HCT-116 [5] = test: Cytotoxicity against human HCT116 cells assessed as decrease in survival fraction of cells at 0.58 uM after 96 hrs by colonogenic assay; format: functional; in short: as §1
HCT-116 [6] = test: Cytotoxicity against human HCT116 cells assessed as decrease in survival fraction of cells at 46 uM after 96 hrs by colonogenic assay; format: functional; in short: as §1
NIH3T3 (Mus musculus) [7] = test: Cytotoxicity against mouse NIH/3T3 cells assessed as IC50
NIH3T3 (Mus musculus) [8] = test: as above; remark: listed apart in the source
[9] = Cytotoxicity against mouse NIH/3T3 cells assessed as viable cells after 72 hrs by MTT assay; format: cell-based; details: NIH3T3, 72 h
L1210 = test: Antiproliferative activity against mouse L1210 cells; format: functional, cell-based

Row | log K [2] | SMILES | pIC50 (SK-N-MC) | pIC50 (HCT-116 [1]) | other results
1 | 1.365 | COc1ccccc1/C=C/c1nc(Cl)c2ccccc2n1 | 6.24 | 5.03 | Activity (HCT-116 [3]): 0.43; Activity (HCT-116 [4]): 0.03; Activity (HCT-116 [5]): 0; Activity (HCT-116 [6]): 0; IC50 (NIH3T3 (Mus musculus) [7]): > 100 µM; IC50 (NIH3T3 (Mus musculus) [8]): > 100 µM
2 | 1.134 | COc1ccc(/C=C/c2nc(Cl)c3ccccc3n2)cc1 | 5.36 | – | IC50 (NIH3T3 (Mus musculus) [7]): > 100 µM
3 | 1.198 | COc1ccc(/C=C/c2nc3ccccc3c(=O)[nH]2)c(OC)c1 | < 5.20 | – | –
4 | 0.551 | O=c1[nH]c(/C=C/c2ccc(O)c(O)c2O)nc2ccccc12 | – | < 4.34 | –
5 | 1.675 | O=c1[nH]c(/C=C/c2ccc(Br)cc2)nc2ccc([N+](=O)[O-])cc12 | < 5.20 | – | –
6 | 1.109 | Clc1nc(/C=C/c2ccccc2)nc2ccccc12 | 5.30 | – | pIC50 [9]: 5.52
7 | 1.151 | COc1ccccc1/C=C/c1nc2ccccc2c(=O)[nH]1 | 5.54 | 5.80 | pIC50 [9]: 5.93
8 | 1.593 | O=c1[nH]c(/C=C/c2ccc(Br)cc2)nc2ccccc12 | 5.55 | – | –
9 | 1.035 | O=Cc1ccc(/C=C/c2nc3ccccc3c(=O)[nH]2)cc1 | < 5.20 | – | –
10 | 1.183 | COc1cccc(/C=C/c2nc(Cl)c3ccccc3n2)c1 | 5.28 | – | IC50 (NIH3T3 (Mus musculus) [7]): > 100 µM
11 | 0.553 | Cc1nc2ccccc2c(=O)n1C(N)=O | < 5.20 | < 3.22 | –
12 | 0.958 | Cc1nc2ccc([N+](=O)[O-])cc2c(=O)n1C(N)=O | < 5.20 | < 4.04 | –
13 | 1.483 | O=c1[nH]c(/C=C/c2ccccc2Br)nc2ccccc12 | < 5.20 | < 4.34 | –
14 | 1.184 | COc1cccc(/C=C/c2nc3ccccc3c(=O)[nH]2)c1 | 5.29 | – | –
15 | 1.59 | O=c1[nH]c(/C=C/c2cccc(Br)c2)nc2ccccc12 | < 5.20 | – | –
16 | 1.506 | O=c1[nH]c(/C=C/c2cccc(Cl)c2)nc2ccccc12 | < 5.20 | – | –
17 | 1.135 | COc1ccc(/C=C/c2nc3ccccc3c(=O)[nH]2)cc1 | < 5.20 | < 4.34 | IC50 (NIH3T3 (Mus musculus) [7]): > 100 µM
18 | 1.195 | COc1ccc(/C=C/c2nc(Cl)c3ccccc3n2)c(OC)c1 | 5.76 | 4.64 | IC50 (NIH3T3 (Mus musculus) [7]): 34.1 µM
19 | 0.017 | CC(=O)NC1=CC(=O)c2cnc(C)nc2C1=O | – | 4.77 | Activity (HCT-116 [3]): 1.2; Activity (HCT-116 [4]): 0; Activity (HCT-116 [5]): 0.26; Activity (HCT-116 [6]): 0
20 | – | CC(=O)C1=CC(=O)c2nc(C)ccc2C1=O | – | 4.96 | Activity (HCT-116 [3]): 1.07; Activity (HCT-116 [4]): 0.04; Activity (HCT-116 [5]): 0.21; Activity (HCT-116 [6]): 0
21 | 1.539 | Oc1cccc2ccc(/C=C/c3ccc(Cl)cc3)nc12 | 6.15 | – | –
22 | – | COc1ccc2nc(/C=C/c3ccccc3)[nH]c(=O)c2c1 | – | – | pIC50 (L1210): 5.44
23 | 1.115 | O=c1[nH]c(/C=C/c2ccccc2)nc2ccccc12 | 5.86 | 5.60 | pIC50 [9]: 5.62
24 | – | CC(=O)N(O)CCCCCNC(=O)CCC(=O)N(O)CCCCCNC(=O)CCC(=O)N(O)CCCCCN [DEFEROXAMINE] | 5.00 | – | –
25 | – | COc1cccc2c1C(=O)c1c(O)c3c(c(O)c1C2=O)C[C@@](O)(C(=O)CO)C[C@@H]3O[C@H]1C[C@H](N)[C@H](O)[C@H](C)O1 [DOXORUBICIN] | 6.92 | 5.23 | –
